# Laboratory results taken from ChEMBL document CHEMBL4715736, “Identification of anticancer agents based on the thieno[2,3-b]pyridine and 1H-pyrazole molecular scaffolds” (2016).
# Test system: NCI-H522
# Test: Growth inhibition of human NCI-H522 cells assessed as cell growth at 0.01 uM incubated for 48 hrs by sulforhodamine B assay relative to control
# Assay type: functional
# Conditions: read-out: Activity
row,Compound,growth at 0.01 µM
1,Cc1cc(C)c(NC(=O)c2sc3nc4c(cc3c2N)CN(Cc2ccccc2)CC4)c(C)c1,96%

# Test system: COLO 205
# Test: Growth inhibition of human COLO 205 cells assessed as cell growth at 0.01 uM incubated for 48 hrs by sulforhodamine B assay relative to control
# Assay type: functional
# Conditions: read-out: Activity
# Summary of the method: (§1)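 NCI Developmental Therapeutics Program NCI60 panel. Compounds that were active in the 10 µM one-dose screen went on to dose–response testing. Growth at each concentration is expressed relative to untreated control (100%). GI50 (concentration giving 50% of maximal inhibition of proliferation) and TGI (concentration giving total growth inhibition) were derived from the curves.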
row,Compound,growth at 0.01 µM
1,Cc1cc(C)c(NC(=O)c2sc3nc4c(cc3c2N)CN(Cc2ccccc2)CC4)c(C)c1,94%

# Test system: Malme-3M
# Test: Growth inhibition of human Malme-3M cells assessed as cell growth at 0.01 uM incubated for 48 hrs by sulforhodamine B assay relative to control
# Assay type: functional
# Conditions: read-out: Activity
row,Compound,growth at 0.01 µM
1,Cc1cc(C)c(NC(=O)c2sc3nc4c(cc3c2N)CN(Cc2ccccc2)CC4)c(C)c1,106%

# Test system: UACC-257
# Test: Growth inhibition of human UACC-257 cells assessed as cell growth at 0.01 uM incubated for 48 hrs by sulforhodamine B assay relative to control
# Assay type: functional
# Conditions: read-out: Activity
row,Compound,growth at 0.01 µM
1,Cc1cc(C)c(NC(=O)c2sc3nc4c(cc3c2N)CN(Cc2ccccc2)CC4)c(C)c1,94%

# Test system: ACHN
# Test: Growth inhibition of human ACHN cells assessed as cell growth at 0.01 uM incubated for 48 hrs by sulforhodamine B assay relative to control
# Assay type: functional
# Conditions: read-out: Activity
row,Compound,growth at 0.01 µM
1,Cc1cc(C)c(NC(=O)c2sc3nc4c(cc3c2N)CN(Cc2ccccc2)CC4)c(C)c1,97%

# Test system: RXF 393
# Test: Growth inhibition of human RXF 393 cells assessed as cell growth at 0.01 uM incubated for 48 hrs by sulforhodamine B assay relative to control
# Assay type: functional
# Conditions: read-out: Activity
row,Compound,growth at 0.01 µM
1,Cc1cc(C)c(NC(=O)c2sc3nc4c(cc3c2N)CN(Cc2ccccc2)CC4)c(C)c1,92%

# Test system: MDA-MB-231
# Test: Growth inhibition of human MDA-MB-231 cells assessed as cell growth at 0.01 uM incubated for 48 hrs by sulforhodamine B assay relative to control
# Assay type: functional
# Conditions: read-out: Activity
row,Compound,growth at 0.01 µM
1,Cc1cc(C)c(NC(=O)c2sc3nc4c(cc3c2N)CN(Cc2ccccc2)CC4)c(C)c1,100%

# Test system: T47D
# Test: Growth inhibition of human T47D cells assessed as cell growth at 0.01 uM incubated for 48 hrs by sulforhodamine B assay relative to control
# Assay type: functional
# Conditions: read-out: Activity
row,Compound,growth at 0.01 µM
1,Cc1cc(C)c(NC(=O)c2sc3nc4c(cc3c2N)CN(Cc2ccccc2)CC4)c(C)c1,90%

# Test system: K562
# Test: Growth inhibition of human K562 cells assessed as cell growth at 0.1 uM incubated for 48 hrs by sulforhodamine B assay relative to control
# Assay type: functional
# Conditions: read-out: Activity
row,Compound,growth at 0.1 µM
1,Cc1cc(C)c(NC(=O)c2sc3nc4c(cc3c2N)CN(Cc2ccccc2)CC4)c(C)c1,105%

# Test system: SK-MEL-2
# Test: Growth inhibition of human SK-MEL-2 cells assessed as cell growth at 0.1 uM incubated for 48 hrs by sulforhodamine B assay relative to control
# Assay type: functional
# Conditions: read-out: Activity
row,Compound,growth at 0.1 µM
1,Cc1cc(C)c(NC(=O)c2sc3nc4c(cc3c2N)CN(Cc2ccccc2)CC4)c(C)c1,113%

# Test system: IGROV-1
# Test: Growth inhibition of human IGROV-1 cells assessed as cell growth at 0.1 uM incubated for 48 hrs by sulforhodamine B assay relative to control
# Assay type: functional
# Conditions: read-out: Activity
row,Compound,growth at 0.1 µM
1,Cc1cc(C)c(NC(=O)c2sc3nc4c(cc3c2N)CN(Cc2ccccc2)CC4)c(C)c1,94%

# Test system: OVCAR-8
# Test: Growth inhibition of human OVCAR-8 cells assessed as cell growth at 0.1 uM incubated for 48 hrs by sulforhodamine B assay relative to control
# Assay type: functional
# Conditions: read-out: Activity
row,Compound,growth at 0.1 µM
1,Cc1cc(C)c(NC(=O)c2sc3nc4c(cc3c2N)CN(Cc2ccccc2)CC4)c(C)c1,97%

# Test system: BT-549
# Test: Growth inhibition of human BT-549 cells assessed as cell growth at 0.1 uM incubated for 48 hrs by sulforhodamine B assay relative to control
# Assay type: functional
# Conditions: read-out: Activity
row,Compound,growth at 0.1 µM
1,Cc1cc(C)c(NC(=O)c2sc3nc4c(cc3c2N)CN(Cc2ccccc2)CC4)c(C)c1,91%

# Test system: RPMI-8226
# Test: Growth inhibition of human RPMI-8226 cells assessed as cell growth at 1 uM incubated for 48 hrs by sulforhodamine B assay relative to control
# Assay type: functional
# Conditions: read-out: Activity
row,Compound,growth at 1 µM
1,Cc1cc(C)c(NC(=O)c2sc3nc4c(cc3c2N)CN(Cc2ccccc2)CC4)c(C)c1,87%

# Test system: HOP-62
# Test: Growth inhibition of human HOP-62 cells assessed as cell growth at 1 uM incubated for 48 hrs by sulforhodamine B assay relative to control
# Assay type: functional
# Conditions: read-out: Activity
row,Compound,growth at 1 µM
1,Cc1cc(C)c(NC(=O)c2sc3nc4c(cc3c2N)CN(Cc2ccccc2)CC4)c(C)c1,81%

# Test system: MDA-MB-435
# Test: Growth inhibition of human MDA-MB-435 cells assessed as cell growth at 1 uM incubated for 48 hrs by sulforhodamine B assay relative to control
# Assay type: functional
# Conditions: read-out: Activity
row,Compound,growth at 1 µM
1,Cc1cc(C)c(NC(=O)c2sc3nc4c(cc3c2N)CN(Cc2ccccc2)CC4)c(C)c1,20%

# Test system: UACC-257
# Test: Growth inhibition of human UACC-257 cells assessed as cell growth at 1 uM incubated for 48 hrs by sulforhodamine B assay relative to control
# Assay type: functional
# Conditions: read-out: Activity
row,Compound,growth at 1 µM
1,Cc1cc(C)c(NC(=O)c2sc3nc4c(cc3c2N)CN(Cc2ccccc2)CC4)c(C)c1,80%

# Test system: ACHN
# Test: Growth inhibition of human ACHN cells assessed as cell growth at 1 uM incubated for 48 hrs by sulforhodamine B assay relative to control
# Assay type: functional
# Conditions: read-out: Activity
row,Compound,growth at 1 µM
1,Cc1cc(C)c(NC(=O)c2sc3nc4c(cc3c2N)CN(Cc2ccccc2)CC4)c(C)c1,89%

# Test system: MDA-MB-468
# Test: Growth inhibition of human MDA-MB-468 cells assessed as cell growth at 1 uM incubated for 48 hrs by sulforhodamine B assay relative to control
# Assay type: functional
# Conditions: read-out: Activity
row,Compound,growth at 1 µM
1,Cc1cc(C)c(NC(=O)c2sc3nc4c(cc3c2N)CN(Cc2ccccc2)CC4)c(C)c1,63%

# Test system: NCI-H460
# Test: Growth inhibition of human NCI-H460 cells assessed as cell growth at 100 uM incubated for 48 hrs by sulforhodamine B assay relative to control
# Assay type: functional
# Conditions: read-out: Activity
row,Compound,growth at 100 µM
1,Cc1cc(C)c(NC(=O)c2sc3nc4c(cc3c2N)CN(Cc2ccccc2)CC4)c(C)c1,-25%

# Test system: COLO 205
# Test: Growth inhibition of human COLO 205 cells assessed as cell growth at 100 uM incubated for 48 hrs by sulforhodamine B assay relative to control
# Assay type: functional
# Conditions: read-out: Activity
# Summary of the method: as §1
row,Compound,growth at 100 µM
1,Cc1cc(C)c(NC(=O)c2sc3nc4c(cc3c2N)CN(Cc2ccccc2)CC4)c(C)c1,-60%

# Test system: LOX IMVI
# Test: Growth inhibition of human LOX IMVI cells assessed as cell growth at 100 uM incubated for 48 hrs by sulforhodamine B assay relative to control
# Assay type: functional
# Conditions: read-out: Activity
row,Compound,growth at 100 µM
1,Cc1cc(C)c(NC(=O)c2sc3nc4c(cc3c2N)CN(Cc2ccccc2)CC4)c(C)c1,-83%

# Test system: SK-MEL-2
# Test: Growth inhibition of human SK-MEL-2 cells assessed as cell growth at 100 uM incubated for 48 hrs by sulforhodamine B assay relative to control
# Assay type: functional
# Conditions: read-out: Activity
row,Compound,growth at 100 µM
1,Cc1cc(C)c(NC(=O)c2sc3nc4c(cc3c2N)CN(Cc2ccccc2)CC4)c(C)c1,6%

# Test system: SK-MEL-28
# Test: Growth inhibition of human SK-MEL-28 cells assessed as cell growth at 100 uM incubated for 48 hrs by sulforhodamine B assay relative to control
# Assay type: functional
# Conditions: read-out: Activity
row,Compound,growth at 100 µM
1,Cc1cc(C)c(NC(=O)c2sc3nc4c(cc3c2N)CN(Cc2ccccc2)CC4)c(C)c1,-30%

# Test system: IGROV-1
# Test: Growth inhibition of human IGROV-1 cells assessed as cell growth at 100 uM incubated for 48 hrs by sulforhodamine B assay relative to control
# Assay type: functional
# Conditions: read-out: Activity
row,Compound,growth at 100 µM
1,Cc1cc(C)c(NC(=O)c2sc3nc4c(cc3c2N)CN(Cc2ccccc2)CC4)c(C)c1,5%

# Test system: NCI/ADR-RES
# Test: Growth inhibition of human NCI/ADR-RES cells assessed as cell growth at 100 uM incubated for 48 hrs by sulforhodamine B assay relative to control
# Assay type: functional
# Conditions: read-out: Activity
row,Compound,growth at 100 µM
1,Cc1cc(C)c(NC(=O)c2sc3nc4c(cc3c2N)CN(Cc2ccccc2)CC4)c(C)c1,-11%

# Test system: MOLT-4
# Test: Growth inhibition of human MOLT-4 cells incubated for 48 hrs by sulforhodamine B assay
# Assay type: functional
# Conditions: not given
# Summary of the method: (§2)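 NCI60 panel at the NCI Developmental Therapeutics Program. Only compounds active in the 10 µM screen went to dose-response testing. GI50, the concentration giving 50% of maximal inhibition of proliferation, and TGI, the concentration giving total growth inhibition, were derived from the dose-response curves.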
Compound,GI50,TGI
Cc1cc(C)c(NC(=O)c2sc3nc4c(cc3c2N)CN(Cc2ccccc2)CC4)c(C)c1,4.15 µM,> 100 µM

# Same assay, conditions: read-out: LC50 (the source's name)
row,Compound,CC50
1,Cc1cc(C)c(NC(=O)c2sc3nc4c(cc3c2N)CN(Cc2ccccc2)CC4)c(C)c1,> 100 µM

# Test system: A549
# Test: Growth inhibition of human A549/ATCC cells incubated for 48 hrs by sulforhodamine B assay
# Assay type: functional
# Conditions: not given
# Summary of the method: as §1
Compound,GI50,TGI
Cc1cc(C)c(NC(=O)c2sc3nc4c(cc3c2N)CN(Cc2ccccc2)CC4)c(C)c1,4.11 µM,> 100 µM

# Same assay, conditions: read-out: LC50 (the source's name)
row,Compound,CC50
1,Cc1cc(C)c(NC(=O)c2sc3nc4c(cc3c2N)CN(Cc2ccccc2)CC4)c(C)c1,> 100 µM

# Test system: NCI-H226
# Test: Growth inhibition of human NCI-H226 cells incubated for 48 hrs by sulforhodamine B assay
# Assay type: functional
# Conditions: not given
# Summary of the method: as §2
Compound,GI50,TGI
Cc1cc(C)c(NC(=O)c2sc3nc4c(cc3c2N)CN(Cc2ccccc2)CC4)c(C)c1,4.69 µM,> 100 µM

# Same assay, conditions: read-out: LC50 (the source's name)
row,Compound,CC50
1,Cc1cc(C)c(NC(=O)c2sc3nc4c(cc3c2N)CN(Cc2ccccc2)CC4)c(C)c1,> 100 µM

# Test system: UACC-62
# Test: Growth inhibition of human UACC-62 cells incubated for 48 hrs by sulforhodamine B assay
# Assay type: functional
# Conditions: not given
# Summary of the method: (§3)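 NCI DTP 60-line human tumour panel. Dose-response curves were run only for ligands active in the initial 10 µM screen. GI50 (concentration giving 50% of maximal inhibition of proliferation) and TGI (concentration giving total growth inhibition) were derived from these curves.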
Compound,GI50,LC50,TGI
Cc1cc(C)c(NC(=O)c2sc3nc4c(cc3c2N)CN(Cc2ccccc2)CC4)c(C)c1,3.9 µM,> 100 µM,42.4 µM

# Test system: IGROV-1
# Test: Growth inhibition of human IGROV-1 cells incubated for 48 hrs by sulforhodamine B assay
# Assay type: functional
# Conditions: not given
# Summary of the method: as §2
Compound,GI50,LC50,TGI
Cc1cc(C)c(NC(=O)c2sc3nc4c(cc3c2N)CN(Cc2ccccc2)CC4)c(C)c1,6.54 µM,> 100 µM,> 100 µM

# Test system: OVCAR-4
# Test: Growth inhibition of human OVCAR-4 cells incubated for 48 hrs by sulforhodamine B assay
# Assay type: functional
# Conditions: not given
# Summary of the method: as §3
Compound,GI50,TGI
Cc1cc(C)c(NC(=O)c2sc3nc4c(cc3c2N)CN(Cc2ccccc2)CC4)c(C)c1,6.72 µM,> 100 µM

# Same assay, conditions: read-out: LC50 (the source's name)
row,Compound,CC50
1,Cc1cc(C)c(NC(=O)c2sc3nc4c(cc3c2N)CN(Cc2ccccc2)CC4)c(C)c1,> 100 µM

# Test system: UO-31
# Test: Growth inhibition of human UO-31 cells incubated for 48 hrs by sulforhodamine B assay
# Assay type: functional
# Conditions: not given
# Summary of the method: as §3
Compound,GI50,TGI
Cc1cc(C)c(NC(=O)c2sc3nc4c(cc3c2N)CN(Cc2ccccc2)CC4)c(C)c1,4.78 µM,93.9 µM

# Same assay, conditions: read-out: LC50 (the source's name)
row,Compound,CC50
1,Cc1cc(C)c(NC(=O)c2sc3nc4c(cc3c2N)CN(Cc2ccccc2)CC4)c(C)c1,> 100 µM
